The record followed here is ChEMBL document CHEMBL3865824, “New (E)-1-alkyl-1H-benzo[d]imidazol-2-yl)methylene)indolin-2-ones: Synthesis, in vitro cytotoxicity evaluation and apoptosis inducing studies” (Eur J Med Chem, 2016).

The source made the active and inactive calls. No cut-off for these calls is given here.

The nature of data set [1]: Selectivity ratio of IC50 for human MCF10A cells to IC50 for human MDA-MB-231 cells. Type of data set: ADME, cell-based, MCF-10A. The settings on record: MCF10A cells versus MDA-MB-231 cells, read-out: Ratio IC50.
Data set [2] has as its system MDA-MB-231. As to the kind of experiment: Induction of apoptosis in human MDA-MB-231 cells assessed as necrotic cells at 1 uM after 24 hrs by Annexin V-FITC/propidium iodide-staining based FACS analysis (reference value: 2.8 %). Type of data set: functional. (In general: Flow cytometry measures light scatter and fluorescence of single cells or particles in a stream.)

Data set [3] has as its system MDA-MB-231. Briefly: Inhibition of F-actin polymerization in human MDA-MB-231 cells assessed as decrease in protein extension at 1 to 4 uM after 12 hrs by rhodamine-phalloidin/hoechst […]-dual staining based confocal microscopic analysis. Type of data set: cell-based. The method in brief:
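MDA-MB-231 cells (1×10^6/well) were grown on coverslips for 24 h, then exposed 12 h to 1, 2 and 4 μM. After a PBS wash and fixation in 4% paraformaldehyde, F-actin was stained with rhodamine-phalloidin and nuclei with Hoechst […]. Slides were mounted in anti-fade reagent and imaged by confocal microscopy (20× objective).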

Turning to `CC(C)n1c(/C=C2/C(=O)Nc3ccc(Br)cc32)nc2ccccc21`, the selectivity ratio in data set [1] came out at 17. Moreover, in the data set with MDA-MB-231 [2], the Activity was found to be 3.4%. In addition, in the data set with MDA-MB-231 [3], the inhibition result is “Active”.
